For 56 compounds, IC50 results are on record in ChEMBL document CHEMBL1140997 (Bioorg Med Chem, 2009).

Test [1] concerns the target T1, Prostaglandin G/H synthase 2 (Homo sapiens, UniProt P35354).
T1 sequence (P35354 whole entry): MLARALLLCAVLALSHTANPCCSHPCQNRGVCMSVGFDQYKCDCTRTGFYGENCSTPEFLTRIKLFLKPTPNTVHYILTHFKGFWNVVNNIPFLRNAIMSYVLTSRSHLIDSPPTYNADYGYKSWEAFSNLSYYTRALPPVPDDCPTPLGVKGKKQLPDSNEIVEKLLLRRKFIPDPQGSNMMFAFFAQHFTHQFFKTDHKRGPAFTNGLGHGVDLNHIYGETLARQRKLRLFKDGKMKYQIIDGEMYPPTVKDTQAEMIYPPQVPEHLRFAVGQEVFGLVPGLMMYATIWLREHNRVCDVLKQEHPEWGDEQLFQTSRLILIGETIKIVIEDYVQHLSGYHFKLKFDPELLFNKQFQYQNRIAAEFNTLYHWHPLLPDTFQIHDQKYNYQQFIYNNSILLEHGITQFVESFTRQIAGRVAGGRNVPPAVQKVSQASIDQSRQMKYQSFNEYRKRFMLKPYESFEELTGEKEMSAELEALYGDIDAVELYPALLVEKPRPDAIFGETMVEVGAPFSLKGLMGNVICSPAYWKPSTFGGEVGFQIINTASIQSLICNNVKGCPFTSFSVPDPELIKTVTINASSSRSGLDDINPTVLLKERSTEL
As to the kind of experiment: Inhibition of COX2.

The target of test [2] is Prostaglandin G/H synthase 1 (Homo sapiens, UniProt P23219). As to the kind of experiment: Inhibition of COX1. A digest of the protocol:
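Reaction in 100 mM Tris-HCl pH 8.0 containing 1 µM heme, 500 µM phenol and 300 µM epinephrine, with enough COX-1 to make 150 ng/ml PGE2. Started with arachidonic acid (10 µM final), 10 min at room temperature, stopped into indomethacin. PGE2 measured by ELISA against a PGE2 standard curve. Values are % of solvent control; IC50 from four serial dilutions, mean of two experiments.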

The nature of test [3]: Inhibition of TNFalpha induced NF-kappaB activation in human 293 cells after 24 hrs by luciferase reporter gene assay. To be noted: HEK293, 24 h. The class given is cell-based. A digest of the protocol:
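Cells incubated 24 h with TNFα (20 ng/ml) and test compounds, PBS-washed, lysed 10 min, luciferase read. Screen at 20 µg/ml; active compounds then run as dose-response in duplicate. Values are % of TNFα-treated control; IC50 from five serial dilutions, mean of two experiments.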
Background: A reporter such as luciferase makes a cellular process visible.

Each structure is given as a SMILES string.

Chain of Prostaglandin G/H synthase 1 (P23219 whole entry): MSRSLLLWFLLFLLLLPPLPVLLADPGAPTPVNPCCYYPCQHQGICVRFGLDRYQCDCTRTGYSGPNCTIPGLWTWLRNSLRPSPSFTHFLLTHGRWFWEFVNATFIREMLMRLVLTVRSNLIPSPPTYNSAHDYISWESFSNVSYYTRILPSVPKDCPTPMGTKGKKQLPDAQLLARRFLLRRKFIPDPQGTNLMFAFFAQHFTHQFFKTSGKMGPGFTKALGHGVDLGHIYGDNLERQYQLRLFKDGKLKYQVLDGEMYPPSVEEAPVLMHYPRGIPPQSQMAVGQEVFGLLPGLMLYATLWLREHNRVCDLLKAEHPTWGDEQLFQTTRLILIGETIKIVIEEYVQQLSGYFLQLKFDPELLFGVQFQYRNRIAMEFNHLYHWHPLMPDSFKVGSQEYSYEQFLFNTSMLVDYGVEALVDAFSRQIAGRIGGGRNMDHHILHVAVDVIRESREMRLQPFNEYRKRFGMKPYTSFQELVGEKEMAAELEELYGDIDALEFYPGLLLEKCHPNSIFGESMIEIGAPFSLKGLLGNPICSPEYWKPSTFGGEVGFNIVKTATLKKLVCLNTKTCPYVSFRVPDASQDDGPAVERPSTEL

With `C/C(=C\c1cc(O)cc(O)c1)c1cccc(F)c1`, the IC50 in test [1] is 2.54 µM; in test [2], 4.9 µM.

In the case of `Oc1cc(O)cc(/C=C/c2ccc(F)cc2)c1`, the IC50 in test [2] turned out to be 51.3 µM; in test [3] it was 52.1 µM. As for `Oc1cc(O)cc(/C=C/c2cccc(F)c2)c1`, the figures for the half-inhibitory concentration (IC50) in test [1] and in test [2] were 0.82 µM and 16.5 µM, respectively. In test [3], `COc1ccc(/C=C/c2ccc(OC)c(OC)c2)cc1` displayed an IC50 of 52 µM. That is a double-digit micromolar value. `O=[N+]([O-])c1ccc(/C=C/c2cc(O)cc(O)c2)cc1`: the figures for the half-maximal inhibitory concentration (IC50) in test [1] and in test [2] were 31.6 µM and 2.2 µM, respectively.

For the compound `C/C(=C\c1cc(O)cc(O)c1)c1ccc(O)cc1`, the results for the IC50 in test [1] and in test [2] were 1.57 µM and 1.9 µM, respectively. In the same order, the values of `COc1ccc(/C=C(\C)c2cc(O)cc(O)c2)cc1OC` are 12.8 µM and 10.6 µM.

In test [3], `Oc1ccc(/C=C/c2ccc3ccccc3c2)cc1O` gave an IC50 of 6.91 µM. Take `CN(C)c1ccc(/C=C/c2cc(O)cc(O)c2)cc1`: the IC50 in test [2] stood at 17.8 µM. `COc1ccc(/C(C)=C/c2cc(OC)cc(OC)c2)cc1`: the IC50 in test [3] worked out at 27.1 µM.

Compound `COc1ccc(/C=C/c2ccc(O)c(O)c2)cc1` had an IC50 in test [3] of 12.2 µM. In test [1], `C/C(=C\c1ccc(C(F)(F)F)cc1)c1ccc(O)c(O)c1` returned an IC50 of 1.74 µM. That is a single-digit micromolar value. Take `Oc1cc(O)cc(/C=C/c2ccc3ccccc3c2)c1`: it took 18.4 µM to reach half-maximal inhibition in test [2] (IC50). In test [3], `C/C(=C\c1ccc2ccccc2c1)c1cc(O)cc(O)c1` gave a 50% inhibitory concentration (IC50) of 42.3 µM. For `C/C(=C\c1ccc(O)c(O)c1)c1ccc(O)cc1`, 21.3 µM corresponded to half-maximal inhibition in test [3] (IC50). Turning to `COc1ccc(/C=C/c2cccc(F)c2)cc1OC`, the IC50 in test [2] worked out at 3.2 µM; in test [3], 38.8 µM. For the compound `Oc1cc(O)cc(/C=C/c2ccc(C(F)(F)F)cc2)c1`, the IC50 in test [2] was 29.7 µM; in test [3], 12.9 µM.

In test [2], `CC/C(=C\c1cccc(F)c1)c1cc(O)cc(O)c1` came in with a half-maximal inhibitory concentration (IC50) of 5.4 µM. Take `CC/C(=C\c1cc(O)cc(O)c1)c1cccc(F)c1`: the 50% inhibitory concentration (IC50) was found to be 17.7 µM in test [1], 3.5 µM in test [2] and 25.7 µM in test [3].

In the case of `Oc1ccc(/C=C/c2cc(O)cc(O)c2)cc1` [RESVERATROL], the concentration for half-maximal inhibition (IC50) in test [3] came to 16.1 µM. In test [2], `COc1cc(/C=C(\C)c2ccc(C(F)(F)F)cc2)cc(OC)c1` came in with an IC50 of 32.6 µM. With `COc1ccc(/C=C/c2cc(O)cc(O)c2)cc1` [RESVERATROL 4'-METHYL ETHER], the IC50 in test [1] was determined as 19.6 µM; in test [2], 25.8 µM. Consider `COc1ccc(/C(C)=C/c2ccc3ccccc3c2)cc1`, for which, in test [3], the IC50 was found to be 48.2 µM. Take `COc1cc(/C=C(/c2ccc(F)cc2)C(F)(F)F)cc(OC)c1`: the figures for the IC50 in test [2] and in test [3] were 3 µM and 39 µM, respectively. `COc1cc(/C=C/c2ccc(O)cc2)cc(OC)c1` [PTEROSTILBENE]: the figures for the IC50 in test [1], in test [2] and in test [3] were 0.82 µM, 0.7 µM and 19.5 µM, respectively. In test [3], `COc1cccc(/C=C/c2ccc(OC)c(OC)c2)c1` showed an IC50 of 17.3 µM.

`CC/C(=C\c1ccc(N(C)C)cc1)c1cc(O)cc(O)c1`: the half-maximal inhibitory concentration (IC50) in test [1] was determined as 2.2 µM; in test [2], 7.4 µM. `COc1cc(/C=C/c2ccc(F)cc2)cc(OC)c1`: the IC50 in test [3] came out at 37.5 µM. With `C/C(=C\c1ccc(N(C)C)cc1)c1cc(O)cc(O)c1`, the IC50 in test [1] was 1.74 µM; in test [2], 10.7 µM. Take `C/C(=C\c1cccc(F)c1)c1cc(O)cc(O)c1`: the IC50 in test [2] was 10.5 µM. In other words, the double-digit micromolar range. `C/C(=C\c1ccc(C(F)(F)F)cc1)c1cc(O)cc(O)c1` registered an IC50 in test [2] of 10.9 µM.

In turn, `C/C(=C\c1ccc(O)c(O)c1)c1ccc(Cl)cc1` registered an IC50 in test [3] of 37.5 µM.

With `Oc1ccc(/C=C/c2cccc(F)c2)cc1O`, the concentration for half-maximal inhibition (IC50) in test [2] was 11.5 µM; in test [3] it was 10.3 µM. In the same order, the values of `CC/C(=C\c1cc(O)cc(O)c1)c1ccc(Cl)cc1` are 11.6 µM and 38.3 µM. In the case of `COc1ccc(/C=C/c2ccc(N(C)C)cc2)cc1OC`, in test [3], 34.7 µM corresponded to half-maximal inhibition (IC50). Consider `CC/C(=C\c1cc(O)cc(O)c1)c1ccc2ccccc2c1`, for which the IC50 was 3.3 µM in test [1] and 0.17 µM in test [2]. In test [3], `COc1ccc(/C(=C/c2cc(OC)cc(OC)c2)C(F)(F)F)cc1` showed a half-inhibitory concentration (IC50) of 37.8 µM. The compound `Oc1ccc(/C=C/c2ccc(C(F)(F)F)cc2)cc1O` returned a half-inhibitory concentration (IC50) in test [3] of 14.8 µM. Regarding `CC/C(=C\c1cc(O)cc(O)c1)c1ccc(N(C)C)cc1`, the IC50 in test [1] was 14.8 µM; in test [2], 30.5 µM. As to `C/C(=C\c1ccc(O)cc1)c1cc(O)cc(O)c1`, the IC50 in test [1] was found to be 1.78 µM; in test [2] it was 1.9 µM; in test [3], 26.2 µM. `CC/C(=C\c1ccc(OC)c(OC)c1)c1cc(O)cc(O)c1`: in test [2], the IC50 stood at 9.7 µM. Turning to `COc1ccc(/C(C)=C/c2cc(O)cc(O)c2)cc1`, the IC50 in test [1] came to 16 µM; in test [2], 12.4 µM; in test [3], 35.2 µM. For the compound `COc1ccc(/C=C/c2cc(OC)cc(OC)c2)cc1` [TRISMETHOXYRESVERATROL], 28.3 µM corresponded to half-maximal inhibition in test [3] (IC50).

With `COc1cc(/C=C/c2ccc([N+](=O)[O-])cc2)cc(OC)c1`, the 50% inhibitory concentration (IC50) in test [1] came to 5.94 µM; in test [2] it was 10 µM. In test [3], `CC/C(=C\c1cc(OC)cc(OC)c1)c1ccc(OC)c(OC)c1` yielded a half-maximal inhibitory concentration (IC50) of 27.2 µM. This lies in the double-digit micromolar range. Regarding `COc1ccc(/C(C)=C/c2cc(O)cc(O)c2)cc1OC`, the concentration for half-maximal inhibition (IC50) in test [2] worked out at 11.4 µM; in test [3], 13.1 µM. With `CC/C(=C\c1ccc(C(F)(F)F)cc1)c1cc(O)cc(O)c1`, 0.99 µM corresponded to half-maximal inhibition in test [2] (IC50). Take `COc1cc(/C=C(/c2cccc(C(F)(F)F)c2)C(F)(F)F)cc(OC)c1`: the half-maximal inhibitory concentration (IC50) in test [3] came out at 31.9 µM. In other words, the double-digit micromolar range. In the case of `COc1cc(/C=C/c2ccc3ccccc3c2)cc(OC)c1`, the midpoint of inhibition in test [3], the IC50, lay at 18.8 µM. Consider `C/C(=C\c1cc(O)cc(O)c1)c1ccc(Cl)cc1`, for which the IC50 in test [2] is 5.3 µM; in test [3], 39.2 µM. Turning to `C/C(=C\c1cc(O)cc(O)c1)c1ccc(C(F)(F)F)cc1`, the IC50 in test [2] is 0.97 µM; in test [3] it was 34.2 µM. As for `Oc1ccc(/C=C/c2ccc(O)c(O)c2)cc1`, the IC50 in test [3] stood at 12.7 µM. Turning to `C/C(=C\c1ccc(C(F)(F)F)cc1)c1ccc(O)cc1`, the IC50 was 0.47 µM in test [1] and 36.3 µM in test [2].

In test [3], `COc1ccc(/C=C(/c2cccc(C(F)(F)F)c2)C(F)(F)F)cc1OC` displayed a 50% inhibitory concentration (IC50) of 25.5 µM.

In test [2], `COc1ccc(/C=C(/c2cc(OC)cc(OC)c2)C(F)(F)F)cc1` displayed an IC50 of 7.8 µM. `Oc1ccc(/C=C/c2ccc(F)cc2)cc1O` came in with a concentration for half-maximal inhibition (IC50) in test [3] of 17.9 µM.

Usually IC50 stands for the concentration that inhibits the measured activity by half.
